# Results published in ChEMBL document CHEMBL1817660, “Synthesis of various 3-nitropropionamides as Mycobacterium tuberculosis isocitrate lyase inhibitor” (Bioorg Med Chem Lett, 2011).
# What was measured:
# [1] = test system: Mycobacterium tuberculosis; assay: Antimycobacterial activity against active log phase Mycobacterium tuberculosis H37Rv by agar dilution method; type: functional
# In short: (§1)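 Log-phase cultures (M. tuberculosis H37Rv at OD 600; M. smegmatis ATCC 14468) tested by agar dilution following NCCLS-type MIC procedure, in duplicate. MIC taken as lowest concentration giving complete inhibition of bacterial growth.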
# [2] = test system: Mycobacterium tuberculosis; assay: Antimycobacterial activity against 6-weeks nutrient starved phase cultures of Mycobacterium tuberculosis H37Rv treated for 7 days measured after 4 weeks by agar dilution method; type: functional
# [3] = test system: Mycolicibacterium smegmatis; assay: Antimycobacterial activity against 6-weeks nutrient starved phase cultures of Mycobacterium smegmatis ATCC 14468 treated for 7 days measured after 4 weeks by agar dilution method; type: functional
# [4] = test system: Mycolicibacterium smegmatis; assay: Antimycobacterial activity against active log phase Mycobacterium smegmatis ATCC 14468 by agar dilution method; type: functional; in short: as §1
# [5] = target: T1, Isocitrate lyase (Mycobacterium tuberculosis, UniProt P9WKK7); assay: Inhibition of Mycobacterium tuberculosis isocitrate lyase
# T1 sequence (P9WKK7 whole entry): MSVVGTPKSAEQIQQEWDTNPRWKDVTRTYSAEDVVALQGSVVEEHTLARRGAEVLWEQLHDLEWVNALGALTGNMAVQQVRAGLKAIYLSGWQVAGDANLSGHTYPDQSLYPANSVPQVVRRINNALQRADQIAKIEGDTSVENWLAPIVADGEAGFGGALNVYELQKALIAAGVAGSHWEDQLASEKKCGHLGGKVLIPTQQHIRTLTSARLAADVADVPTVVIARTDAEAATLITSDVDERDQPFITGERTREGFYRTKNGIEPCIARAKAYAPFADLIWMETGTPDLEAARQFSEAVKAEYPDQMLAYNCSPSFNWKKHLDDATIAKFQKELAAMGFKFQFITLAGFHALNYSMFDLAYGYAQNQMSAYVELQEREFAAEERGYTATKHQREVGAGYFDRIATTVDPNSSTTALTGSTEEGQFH
# [6] = Cytotoxicity against African green monkey Vero cells after 72 hrs by MTT assay; type: cell-based; conditions: chlorocebus sabaeus
# In short: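 Vero cells exposed to a single concentration of 62.5 µg/mL for 72 h; viability read by cellular conversion of MTT to formazan (non-radioactive cell proliferation assay).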
# [7] = test system: Mycobacterium tuberculosis; assay: Ratio of MIC for 6-weeks nutrient starved phase cultures of Mycobacterium tuberculosis H37Rv to MIC for active log phase Mycobacterium tuberculosis H37Rv; type: functional
# [8] = Selectivity index, ratio of CC50 for African green monkey Vero cells to MIC for 6-weeks nutrient starved phase cultures of Mycobacterium tuberculosis H37Rv; type: functional
# [9] = test system: Mycobacterium tuberculosis; assay: Ratio of isoniazid MIC to compound MIC for active log phase Mycobacterium tuberculosis H37Rv by agar dilution method; type: functional
# In short: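 MIC by agar dilution, following NCCLS-type guidance, against log-phase M. tuberculosis H37Rv (OD 600), run in duplicate. MIC is the lowest concentration that gives complete inhibition of bacterial growth. The line's ratio is isoniazid MIC divided by compound MIC.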
SMILES,MIC [1] [µM],MIC [2] [µM],MIC [3] [µM],MIC [4] [µM],IC50 [5] [µM],CC50 at 72 h [6] [µM],Ratio [7],Selectivity Index [8],Ratio [9]
O=C(CC[N+](=O)[O-])Nc1ccccc1,257,64.4,> 257,129,,,,,
Cc1ccc(NC(=O)CC[N+](=O)[O-])cc1,240,60,> 240,120,,,,,
COc1ccc(NC(=O)CC[N+](=O)[O-])cc1,223,55.8,> 223,112,,,,,
O=C(CC[N+](=O)[O-])Nc1ccc(Cl)cc1,109,27.3,13.7,54.7,21.3,,,,
O=C(CC[N+](=O)[O-])Nc1ccc(Br)cc1,183,45.8,91.5,91.5,32.5,,,,
O=C(CC[N+](=O)[O-])Nc1ccc(F)cc1,118,58.9,236,118,,,,,
Cc1ccc(NC(=O)CC[N+](=O)[O-])c(C)c1,225,75,> 225,225,,,,,
Cc1cc(NC(=O)CC[N+](=O)[O-])ccc1Br,43.5,43.5,43.5,87.1,36.8,,,,
Cc1ccnc(NC(=O)CC[N+](=O)[O-])c1,239,59.8,239,> 239,,,,,
O=C(CC[N+](=O)[O-])Nc1ccc(Cl)cn1,109,54.4,109,218,,,,,
CCN(CC)C(=O)CC[N+](=O)[O-],> 287,> 287,> 287,287,,,,,
CCCN(CCC)C(=O)CC[N+](=O)[O-],> 247,> 247,> 247,> 247,,,,,
O=C(CC[N+](=O)[O-])N(Cc1ccccc1)Cc1ccccc1,> 168,> 168,> 168,168,,,,,
CCN1CCN(C(=O)CC[N+](=O)[O-])CC1,58.1,29,116,58.1,12.6,,,,
O=C(CC[N+](=O)[O-])N1CCN(c2ccccc2)CC1,190,47.5,> 190,190,41.2,,,,
O=C(CC[N+](=O)[O-])N1CCN(c2cccc(C(F)(F)F)c2)CC1,151,37.7,75.5,75.5,30.2,,,,
O=C(CC[N+](=O)[O-])N1CCN(Cc2ccccc2)CC1,> 180,90.1,> 180,> 180,,,,,
CCn1cc(C(=O)O)c(=O)c2cc(F)c(N3CCN(C(=O)CC[N+](=O)[O-])CC3)cc21,1.85,0.47,0.95,7.44,0.2,> 149,,,
O=C(O)c1cn(C2CC2)c2cc(N3CCN(C(=O)CC[N+](=O)[O-])CC3)c(F)cc2c1=O,1.8,0.09,0.09,0.09,0.12,> 145,,,
CCn1cc(C(=O)O)c(=O)c2cc(F)c(N3CCN(C(=O)CC[N+](=O)[O-])CC3C)c(F)c21 (configuration not stated),3.44,1.72,1.72,6.91,1.46,> 138,,,
COc1c(N2C(C)CN(C(=O)CC[N+](=O)[O-])CC2C)c(F)cc2c(=O)c(C(=O)O)cn(C3CC3)c12 (configuration not stated),0.16,0.04,0.08,0.08,0.1,> 127,4,3185,4.5
O=C(O)CC[N+](=O)[O-],> 420,> 420,> 420,> 420,116,,,,
O=C(O)c1cn(C2CC2)c2cc(N3CCNCC3)c(F)cc2c1=O [CIPROFLOXACIN],,,2.35,,,,,,
NNC(=O)c1ccncc1 [ISONIAZID],0.72,> 365,> 365,45.6,,> 456,,,
